Each molecule was assayed on Staphylococcus aureus (assay: Increase in 5 ug moxifloxacin antibacterial activity against Staphylococcus aureus SA1199B mutant overexpressing NorA at 128 ug/ml by disk diffusion method).
Type: functional
Summary of the method: (§1)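 Agar diffusion on Mueller-Hinton agar (adjusted to 20 μg/ml Ca²⁺ and 10 μg/ml Mg²⁺), used plain or with the efflux inhibitor incorporated at the stated concentration. Disks were 5 μg for the fluoroquinolones and 30 μg for chloramphenicol. Plates were incubated overnight at 37°C, and inhibition zone diameters were measured. Values are means of at least three independent experiments.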

Compared with `COc1ccc2c(c1)nc([S+]([O-])Cc1nc3ccccc3n3cccc13)c1cccn12` (stereo not drawn), `COc1ccc2[nH]c([S+]([O-])Cc3nc4cc(OC)ccc4n4cccc34)nc2c1` (stereo not drawn) is higher in “inhibition zone (IZ)” value: 27 mm for the first, 28 mm for the second.

`COc1ccc2[nH]c([S+]([O-])Cc3nc4ccc(Cl)cc4n4cccc34)nc2c1` (stereo not drawn) and `[O-][S+](Cc1nc2ccccc2n2cccc12)c1ncc[nH]1` (stereo not drawn) are the same in “inhibition zone (IZ)” value: 27 mm for the first, 27 mm for the second.

Each molecule was assayed on Staphylococcus aureus (assay: Increase in 30 ug chloramphenicol antibacterial activity against Staphylococcus aureus SA1199B mutant overexpressing NorA at 128 ug/ml by disk diffusion method).
Type: functional
Summary of the method: as §1

First: COc1ccc2c(c1)nc([S+]([O-])Cc1nc3ccccc3n3cccc13)c1cccn12 (stereo not drawn)
Second: COc1ccc2[nH]c([S+]([O-])Cc3nc4cc(OC)ccc4n4cccc34)nc2c1 (stereo not drawn)
The “inhibition zone (IZ)” value of the first is lower: 25 mm for the first, 27 mm for the second.

`COc1ccc2[nH]c([S+]([O-])Cc3nc4ccc(Cl)cc4n4cccc34)nc2c1` (stereo not drawn) and `[O-][S+](Cc1nc2ccccc2n2cccc12)c1ncc[nH]1` (stereo not drawn) are the same in “inhibition zone (IZ)” value: 25 mm for the first, 25 mm for the second.

Each molecule was assayed on Staphylococcus aureus (assay: Increase in 5 ug ciprofloxacin antibacterial activity against Staphylococcus aureus SA1199B mutant overexpressing NorA at 128 ug/ml by disk diffusion method).
Type: functional
Summary of the method: as §1

First: COc1ccc2c(c1)nc([S+]([O-])Cc1nc3ccccc3n3cccc13)c1cccn12 (stereo not drawn)
Second: COc1ccc2[nH]c([S+]([O-])Cc3nc4cc(OC)ccc4n4cccc34)nc2c1 (stereo not drawn)
The “inhibition zone (IZ)” value of the first is lower: 17 mm for the first, 24 mm for the second.

Going from `COc1ccc2[nH]c([S+]([O-])Cc3nc4ccc(Cl)cc4n4cccc34)nc2c1` (stereo not drawn) to `[O-][S+](Cc1nc2ccccc2n2cccc12)c1ncc[nH]1` (stereo not drawn), the “inhibition zone (IZ)” value falls from 19 mm to 15 mm.

The molecules below were run on Staphylococcus aureus (assay: Increase in 16 ug/ml Norfloxacin accumulation in wild type Staphylococcus aureus SA1199 at 128 ug/ml after 20 mins).
Type: functional
Summary of the method: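 Mid-exponential SA-1199 cells were washed and resuspended in 50 mM sodium phosphate, pH 7.0. They were exposed at time zero to norfloxacin at one-quarter MIC, alone or with EPI at 128 μg/ml. At 5–20 min, cells were spun through silicone-paraffin oil into orthophosphoric acid. Lysate norfloxacin was measured by C18 HPLC with fluorescence detection (ex 240, em 280 nm) and normalized to BCA protein (ng/mg). Triplicate experiments, mean reported.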

`COc1ccc2[nH]c([S+]([O-])Cc3nc4ccc(Cl)cc4n4cccc34)nc2c1` (stereo not drawn) and `COc1ccc2[nH]c([S+]([O-])Cc3nc4cc(OC)ccc4n4cccc34)nc2c1` (stereo not drawn) are the same in Activity: 10% for the first, 10% for the second.

The molecules below were run on Staphylococcus aureus (assay: Increase in 5 ug sparfloxacin antibacterial activity against Staphylococcus aureus SA1199B mutant overexpressing NorA at 128 ug/ml by disk diffusion method).
Type: functional
Summary of the method: as §1

First: COc1ccc2c(c1)nc([S+]([O-])Cc1nc3ccccc3n3cccc13)c1cccn12 (stereo not drawn)
Second: COc1ccc2[nH]c([S+]([O-])Cc3nc4cc(OC)ccc4n4cccc34)nc2c1 (stereo not drawn)
The “inhibition zone (IZ)” value of the first is lower: 27 mm for the first, 29 mm for the second.

`COc1ccc2[nH]c([S+]([O-])Cc3nc4ccc(Cl)cc4n4cccc34)nc2c1` (stereo not drawn) and `[O-][S+](Cc1nc2ccccc2n2cccc12)c1ncc[nH]1` (stereo not drawn) are the same in “inhibition zone (IZ)” value: 27 mm for the first, 27 mm for the second.

Each molecule was assayed on Staphylococcus aureus (assay: Increase in 16 ug/ml Norfloxacin accumulation in Staphylococcus aureus SA1199B mutant overexpressing NorA measured per milligram of cell protein at 128 ug/ml after 20 mins).
Type: functional, organism-based
Summary of the method: (§2)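 SA-1199B was grown to mid-exponential phase in MH broth (4–5 h, 37°C, shaken), then washed and resuspended in 50 mM sodium phosphate, pH 7.0. Cells got norfloxacin at one-quarter MIC, alone or with inhibitor at 128 μg/ml. At 5–20 min, cells were spun through silicone-paraffin oil into orthophosphoric acid. Norfloxacin was measured by HPLC fluorescence (ex 240/[…]) as ng/mg BCA protein. Means of triplicate experiments.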

`COc1ccc2[nH]c([S+]([O-])Cc3nc4ccc(Cl)cc4n4cccc34)nc2c1` (stereo not drawn) and `COc1ccc2[nH]c([S+]([O-])Cc3nc4cc(OC)ccc4n4cccc34)nc2c1` (stereo not drawn) are the same in Drug uptake: 400 ng/mg for the first, 400 ng/mg for the second.

What follows are molecules tested on Staphylococcus aureus (assay: Increase in 16 ug/ml Norfloxacin accumulation in Staphylococcus aureus SA1199B mutant overexpressing NorA measured per mg of cell protein at 128 ug/ml after 5 mins).
Type: functional, organism-based
Summary of the method: as §2

`COc1ccc2[nH]c([S+]([O-])Cc3nc4ccc(Cl)cc4n4cccc34)nc2c1` (stereo not drawn) and `COc1ccc2[nH]c([S+]([O-])Cc3nc4cc(OC)ccc4n4cccc34)nc2c1` (stereo not drawn) are the same in Drug uptake: 270 ng/mg for the first, 270 ng/mg for the second.

What follows are molecules tested on Staphylococcus aureus (assay: Increase in 5 ug levofloxacin antibacterial activity against Staphylococcus aureus SA1199B mutant overexpressing NorA at 128 ug/ml by disk diffusion method).
Type: functional
Summary of the method: as §1

Compared with `COc1ccc2c(c1)nc([S+]([O-])Cc1nc3ccccc3n3cccc13)c1cccn12` (stereo not drawn), `COc1ccc2[nH]c([S+]([O-])Cc3nc4cc(OC)ccc4n4cccc34)nc2c1` (stereo not drawn) is higher in “inhibition zone (IZ)” value: 22 mm for the first, 24 mm for the second.

Compared with `COc1ccc2[nH]c([S+]([O-])Cc3nc4ccc(Cl)cc4n4cccc34)nc2c1` (stereo not drawn), `[O-][S+](Cc1nc2ccccc2n2cccc12)c1ncc[nH]1` (stereo not drawn) is lower in “inhibition zone (IZ)” value: 23 mm for the first, 22 mm for the second.

These molecules were tested on Staphylococcus aureus (assay: Increase in 5 ug Norfloxacin antibacterial activity against Staphylococcus aureus SA1199B mutant overexpressing NorA at 128 ug/ml by disk diffusion method).
Type: functional
Summary of the method: as §1

First: COc1ccc2c(c1)nc([S+]([O-])Cc1nc3ccccc3n3cccc13)c1cccn12 (stereo not drawn)
Second: COc1ccc2[nH]c([S+]([O-])Cc3nc4cc(OC)ccc4n4cccc34)nc2c1 (stereo not drawn)
The “inhibition zone (IZ)” value of the first is lower: 6 mm for the first, 16 mm for the second.

Compared with `COc1ccc2[nH]c([S+]([O-])Cc3nc4ccc(Cl)cc4n4cccc34)nc2c1` (stereo not drawn), `[O-][S+](Cc1nc2ccccc2n2cccc12)c1ncc[nH]1` (stereo not drawn) is lower in “inhibition zone (IZ)” value: 10 mm for the first, 6 mm for the second.

Each molecule was assayed on Staphylococcus aureus (assay: Increase in 2 ug/ml Norfloxacin antibacterial activity against wild type Staphylococcus aureus SA1199 at 128 ug/ml by checker board method).
Type: functional

Compared with `COc1ccc2c(c1)nc([S+]([O-])Cc1nc3ccccc3n3cccc13)c1cccn12` (stereo not drawn), `COc1ccc2[nH]c([S+]([O-])Cc3nc4cc(OC)ccc4n4cccc34)nc2c1` (stereo not drawn) is 2-fold lower in MIC: 2 µg/mL for the first, 1 µg/mL for the second.

Going from `COc1ccc2[nH]c([S+]([O-])Cc3nc4ccc(Cl)cc4n4cccc34)nc2c1` (stereo not drawn) to `[O-][S+](Cc1nc2ccccc2n2cccc12)c1ncc[nH]1` (stereo not drawn), the MIC rises from 1 µg/mL to 2 µg/mL (2-fold).

What follows are molecules tested on Staphylococcus aureus (assay: Antibacterial activity against Staphylococcus aureus).
Type: functional
Summary of the method: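 Tube broth dilution MIC against SA-1199 and NorA-overproducing SA-1199B in Mueller-Hinton broth with 20 μg/ml Ca²⁺ and 10 μg/ml Mg²⁺. Inoculum was a 4–5 h 37°C culture diluted 1/10 (≈10⁶ CFU/ml). Compound range was 512 to 1 μg/ml, dissolved in DMSO (final ≤4%).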

`COc1ccc2c(c1)nc([S+]([O-])Cc1nc3ccccc3n3cccc13)c1cccn12` (stereo not drawn) and `COc1ccc2[nH]c([S+]([O-])Cc3nc4cc(OC)ccc4n4cccc34)nc2c1` (stereo not drawn) cannot be ordered by MIC: over 512 µg/mL for the first, over 512 µg/mL for the second.

`COc1ccc2[nH]c([S+]([O-])Cc3nc4ccc(Cl)cc4n4cccc34)nc2c1` (stereo not drawn) and `[O-][S+](Cc1nc2ccccc2n2cccc12)c1ncc[nH]1` (stereo not drawn) cannot be ordered by MIC: over 512 µg/mL for the first, over 512 µg/mL for the second.

What follows are molecules tested on Staphylococcus aureus (assay: Increase in 16 ug/ml Norfloxacin accumulation in Staphylococcus aureus SA1199B mutant overexpressing NorA at 128 ug/ml after 20 mins).
Type: functional
Summary of the method: as §2

`COc1ccc2[nH]c([S+]([O-])Cc3nc4ccc(Cl)cc4n4cccc34)nc2c1` (stereo not drawn) and `COc1ccc2[nH]c([S+]([O-])Cc3nc4cc(OC)ccc4n4cccc34)nc2c1` (stereo not drawn) are the same in Activity: 40% for the first, 40% for the second.

What follows are molecules tested on Staphylococcus aureus (assay: Increase in 64 ug/ml Norfloxacin antibacterial activity against Staphylococcus aureus SA1199B mutant overexpressing NorA at 128 ug/ml by checker board method).
Type: functional

First: COc1ccc2c(c1)nc([S+]([O-])Cc1nc3ccccc3n3cccc13)c1cccn12 (stereo not drawn)
Second: COc1ccc2[nH]c([S+]([O-])Cc3nc4cc(OC)ccc4n4cccc34)nc2c1 (stereo not drawn)
The MIC of the first is 4-fold higher: 32 µg/mL for the first, 8 µg/mL for the second.

First: COc1ccc2[nH]c([S+]([O-])Cc3nc4ccc(Cl)cc4n4cccc34)nc2c1 (stereo not drawn)
Second: [O-][S+](Cc1nc2ccccc2n2cccc12)c1ncc[nH]1 (stereo not drawn)
The MIC of the first is 2-fold lower: 16 µg/mL for the first, 32 µg/mL for the second.

Each molecule was assayed on Staphylococcus aureus (assay: Increase in 5 ug ofloxacin antibacterial activity against Staphylococcus aureus SA1199B mutant overexpressing NorA at 128 ug/ml by disk diffusion method).
Type: functional
Summary of the method: as §1

Going from `COc1ccc2c(c1)nc([S+]([O-])Cc1nc3ccccc3n3cccc13)c1cccn12` (stereo not drawn) to `COc1ccc2[nH]c([S+]([O-])Cc3nc4cc(OC)ccc4n4cccc34)nc2c1` (stereo not drawn), the “inhibition zone (IZ)” value rises from 19 mm to 25 mm.

Compared with `COc1ccc2[nH]c([S+]([O-])Cc3nc4ccc(Cl)cc4n4cccc34)nc2c1` (stereo not drawn), `[O-][S+](Cc1nc2ccccc2n2cccc12)c1ncc[nH]1` (stereo not drawn) is lower in “inhibition zone (IZ)” value: 21 mm for the first, 19 mm for the second.

From ChEMBL document CHEMBL1142063, “Synthesis of omeprazole analogues and evaluation of these as potential inhibitors of the multidrug efflux pump NorA of Staphylococcus aureus” (2007)
